The values below come from ChEMBL document CHEMBL2401625, “Synthesis and evaluation of pharmacological properties of some new xanthone derivatives with piperazine moiety” (Bioorg Med Chem Lett, 2013).

In data set [1] the test system is Mus musculus. In words: Neurotoxicity in CF1 mouse assessed as minimal motor impairment at 30 mg/kg, ip after 4 hrs by rotorod test. Further details: dose 30 mg/kg, route intraperitoneal. Conditions: in vivo. Format: toxicity, organism-based. A digest of the protocol: (§1)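 Rotarod neurotoxicity screen in mice dosed i.p. at 30, 100 or 300 mg/kg, read 0.5 or 4 h after dosing. The animal must stay on a rod rotating at 6 rpm without falling, measured 3 times within 1 min. A fall counts as minimal motor impairment. Result is recorded as impaired animals over animals used.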

The subject of data set [2] is Mus musculus. The experiment in a line: Neurotoxicity in CF1 mouse assessed as minimal motor impairment at 100 mg/kg, ip after 4 hrs by rotorod test. It counts as toxicity, organism-based. Further details: dose 100 mg/kg, route intraperitoneal. Conditions: in vivo. In a few lines:
as §1
In general terms: In the rotarod test animals must keep their balance on a rotating rod.

Data set [3] relates to Mus musculus. The experiment in a line: Neurotoxicity in CF1 mouse assessed as minimal motor impairment at 300 mg/kg, ip after 0.5 hrs by rotorod test. It counts as toxicity, organism-based. More on the design: dose 300 mg/kg, route intraperitoneal. To be noted: in vivo. A digest of the protocol:
as §1

The test system of data set [4] is Mus musculus. The experiment in a line: Neurotoxicity in CF1 mouse assessed as minimal motor impairment at 30 mg/kg, ip after 0.5 hrs by rotorod test. It counts as toxicity, organism-based. More on the design: dose 30 mg/kg, route intraperitoneal. Conditions: in vivo. A digest of the protocol: as §1
Data set [5] concerns Rattus norvegicus. In words: Neurotoxicity in Sprague-Dawley rat assessed as minimal motor impairment at 30 mg/kg, po after 1 hr by rotorod test. To be noted: in vivo.
Data set [6] concerns Rattus norvegicus. In words: Neurotoxicity in Sprague-Dawley rat assessed as minimal motor impairment at 30 mg/kg, po after 4 hrs by rotorod test. Conditions: in vivo.
Data set [7] has as its system Rattus norvegicus. The experiment in a line: Neurotoxicity in Sprague-Dawley rat assessed as minimal motor impairment at 30 mg/kg, po after 2 hrs by rotorod test. Conditions: in vivo.
Data set [8] concerns Rattus norvegicus. The experiment in a line: Neurotoxicity in Sprague-Dawley rat assessed as minimal motor impairment at 30 mg/kg, po after 0.5 hrs by rotorod test. To be noted: in vivo.
Data set [9] relates to Rattus norvegicus. The experiment in a line: Neurotoxicity in Sprague-Dawley rat assessed as minimal motor impairment at 30 mg/kg, po after 0.25 hrs by rotorod test. To be noted: in vivo.
Data set [10] addresses T1, Adrenergic receptor alpha-1 (Rattus norvegicus, UniProt P15823+P23944+P43140).
T1 sequence (P15823 whole entry): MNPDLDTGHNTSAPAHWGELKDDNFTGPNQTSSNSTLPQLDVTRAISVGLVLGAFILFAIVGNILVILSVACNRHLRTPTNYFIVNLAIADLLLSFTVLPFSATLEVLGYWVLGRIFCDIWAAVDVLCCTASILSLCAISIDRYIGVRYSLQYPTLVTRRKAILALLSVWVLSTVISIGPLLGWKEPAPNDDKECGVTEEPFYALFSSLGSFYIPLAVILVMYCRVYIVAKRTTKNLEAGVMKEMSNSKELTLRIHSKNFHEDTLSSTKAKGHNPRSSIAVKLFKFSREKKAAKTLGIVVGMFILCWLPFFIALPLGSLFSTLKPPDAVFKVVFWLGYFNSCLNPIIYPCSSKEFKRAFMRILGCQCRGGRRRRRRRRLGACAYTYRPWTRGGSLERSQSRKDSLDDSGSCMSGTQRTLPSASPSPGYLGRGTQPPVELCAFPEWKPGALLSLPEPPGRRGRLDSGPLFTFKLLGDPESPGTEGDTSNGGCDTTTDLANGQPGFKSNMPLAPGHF
T1 sequence (P23944 whole entry): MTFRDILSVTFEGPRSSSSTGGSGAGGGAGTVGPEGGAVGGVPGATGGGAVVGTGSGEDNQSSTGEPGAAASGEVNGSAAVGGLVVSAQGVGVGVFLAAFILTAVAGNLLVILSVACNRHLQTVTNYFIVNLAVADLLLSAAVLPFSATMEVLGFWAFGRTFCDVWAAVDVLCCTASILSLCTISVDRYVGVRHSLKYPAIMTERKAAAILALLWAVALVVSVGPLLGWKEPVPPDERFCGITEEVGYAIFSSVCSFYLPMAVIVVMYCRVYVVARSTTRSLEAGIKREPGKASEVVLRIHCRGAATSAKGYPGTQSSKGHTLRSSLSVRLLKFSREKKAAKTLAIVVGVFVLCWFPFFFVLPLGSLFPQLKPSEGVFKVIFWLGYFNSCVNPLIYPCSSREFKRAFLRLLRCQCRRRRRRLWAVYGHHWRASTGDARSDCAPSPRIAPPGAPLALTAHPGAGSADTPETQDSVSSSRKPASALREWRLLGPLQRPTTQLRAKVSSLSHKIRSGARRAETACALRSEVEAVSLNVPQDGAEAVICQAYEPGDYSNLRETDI
T1 sequence (P43140 whole entry): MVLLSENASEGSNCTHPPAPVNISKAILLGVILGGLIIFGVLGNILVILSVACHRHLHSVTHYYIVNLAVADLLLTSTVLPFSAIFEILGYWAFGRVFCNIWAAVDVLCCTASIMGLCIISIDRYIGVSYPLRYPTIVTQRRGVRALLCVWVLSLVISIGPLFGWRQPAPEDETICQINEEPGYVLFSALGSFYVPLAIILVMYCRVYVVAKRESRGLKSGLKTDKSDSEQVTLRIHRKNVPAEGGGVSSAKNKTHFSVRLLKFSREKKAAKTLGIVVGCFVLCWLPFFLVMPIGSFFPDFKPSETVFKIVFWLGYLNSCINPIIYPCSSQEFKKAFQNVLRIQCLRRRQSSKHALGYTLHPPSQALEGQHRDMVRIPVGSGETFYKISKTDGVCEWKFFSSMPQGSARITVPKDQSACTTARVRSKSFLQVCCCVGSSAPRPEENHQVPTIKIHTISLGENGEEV
In words: Displacement of [3H]prazosin from alpha1-adrenergic receptor in rat cerebral cortex after 30 mins by scintillation counting. Format: tissue-based. A digest of the protocol:
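Radioligand binding on rat brain tissue membranes, run in 96-well format. [3H]prazosin was used for α1 (n = 2) and [3H]CGP-12177 for β1 (n = 2). Ki was calculated by the Cheng–Prusoff equation.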
(In a radioligand displacement assay an active substance lowers the binding of a labelled ligand.)

In data set [11] the target is 5-hydroxytryptamine receptor 7 (Homo sapiens, UniProt P34969). In words: Displacement of [3H]5-CT from human 5HT7b receptor expressed in HEK293 cells after 1 hr. Format: cell-based.
The target of data set [12] is 5-hydroxytryptamine receptor 6 (Homo sapiens, UniProt P50406). The experiment in a line: Displacement of [3H]LSD from human 5HT6 receptor expressed in HEK293 cells after 1 hr. Format: cell-based.
In data set [13] the target is T2, 5-hydroxytryptamine receptor 1A (Homo sapiens, UniProt P08908).
T2 sequence (P08908 whole entry): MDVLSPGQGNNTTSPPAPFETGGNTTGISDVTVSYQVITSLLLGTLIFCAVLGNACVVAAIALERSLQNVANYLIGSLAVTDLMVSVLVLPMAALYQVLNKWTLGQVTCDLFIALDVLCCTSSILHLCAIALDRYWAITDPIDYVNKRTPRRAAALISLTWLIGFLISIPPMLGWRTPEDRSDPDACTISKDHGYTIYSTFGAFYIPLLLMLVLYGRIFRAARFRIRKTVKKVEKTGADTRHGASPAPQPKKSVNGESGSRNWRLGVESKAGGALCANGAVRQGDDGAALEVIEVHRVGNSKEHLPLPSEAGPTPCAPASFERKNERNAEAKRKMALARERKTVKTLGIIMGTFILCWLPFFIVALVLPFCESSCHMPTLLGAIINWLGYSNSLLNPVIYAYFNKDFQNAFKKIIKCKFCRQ
In words: Displacement of [3H]8-OH-DPAT from human 5HT1A receptor expressed in HEK293 cells after 1 hr. Format: cell-based.

Data set [14] concerns Mus musculus. The experiment in a line: Neurotoxicity in CF1 mouse assessed as minimal motor impairment at 300 mg/kg, ip after 4 hrs by rotorod test. It counts as toxicity, organism-based. More on the design: dose 300 mg/kg, route intraperitoneal. To be noted: in vivo. A digest of the protocol:
as §1

Sequence of 5-hydroxytryptamine receptor 7 (P34969 whole entry): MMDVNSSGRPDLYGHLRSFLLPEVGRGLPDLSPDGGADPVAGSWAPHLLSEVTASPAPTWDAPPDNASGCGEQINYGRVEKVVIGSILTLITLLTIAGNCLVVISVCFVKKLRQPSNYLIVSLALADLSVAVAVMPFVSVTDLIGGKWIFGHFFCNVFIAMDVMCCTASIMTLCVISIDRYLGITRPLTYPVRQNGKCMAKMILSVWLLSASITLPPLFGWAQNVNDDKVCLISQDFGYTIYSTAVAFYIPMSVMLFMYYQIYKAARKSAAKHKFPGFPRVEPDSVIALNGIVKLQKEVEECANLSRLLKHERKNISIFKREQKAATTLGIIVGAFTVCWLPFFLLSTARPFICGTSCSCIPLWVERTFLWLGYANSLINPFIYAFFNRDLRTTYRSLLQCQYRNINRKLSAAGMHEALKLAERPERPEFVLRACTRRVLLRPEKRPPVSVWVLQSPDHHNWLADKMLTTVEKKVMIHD
Sequence of 5-hydroxytryptamine receptor 6 (P50406 whole entry): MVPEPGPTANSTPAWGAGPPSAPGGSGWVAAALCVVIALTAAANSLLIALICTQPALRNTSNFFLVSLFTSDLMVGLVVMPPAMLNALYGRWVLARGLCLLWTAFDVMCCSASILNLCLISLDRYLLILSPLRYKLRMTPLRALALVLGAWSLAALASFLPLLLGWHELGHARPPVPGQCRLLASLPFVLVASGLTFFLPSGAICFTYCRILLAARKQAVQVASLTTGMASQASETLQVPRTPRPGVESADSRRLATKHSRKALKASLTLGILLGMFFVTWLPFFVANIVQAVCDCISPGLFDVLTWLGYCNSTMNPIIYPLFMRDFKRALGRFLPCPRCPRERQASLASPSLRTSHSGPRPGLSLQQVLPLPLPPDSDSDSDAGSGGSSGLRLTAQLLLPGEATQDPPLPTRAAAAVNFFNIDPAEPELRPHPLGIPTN

On to `COc1ccc2c(=O)c3cc(CN4CCN(C)CC4)ccc3oc2c1`, for which the Activity result in the data set on Mus musculus [1] is “Non-toxic”; in the data set with Mus musculus [2], “Non-toxic”; in the data set on Mus musculus [3] it was “Toxic”; with Mus musculus [4], “Non-toxic”; with Rattus norvegicus [5], “Non-toxic”; with Rattus norvegicus [6], “Non-toxic”. Further, the Activity entry in the data set with Rattus norvegicus [7], in the data set with Rattus norvegicus [8] and in the data set with Rattus norvegicus [9] was “Non-toxic” each time.
Take `COc1ccc2c(=O)c3cc(CN4CCN(C)CC4)ccc3oc2c1.Cl.Cl`: the Ki was determined as 0.49 µM in data set [10], 17 µM in data set [11], 19.1 µM in data set [12] and 15.8 µM in data set [13].
Turning to `COc1ccc2c(=O)c3cc(CN4CCN(c5ccccc5OC)CC4)ccc3oc2c1`, the Activity result in the data set on Mus musculus [14], in the data set on Mus musculus [1], in the data set with Mus musculus [2], in the data set on Mus musculus [3] and in the data set with Mus musculus [4] was “Non-toxic” throughout.
`COc1ccc2c(=O)c3cc(CN4CCN(Cc5ccccc5)CC4)ccc3oc2c1.Cl.Cl`: the Ki was found to be 0.31 µM in [10], 13.5 µM in [11], 8.84 µM in data set [12] and 1.67 µM in data set [13].

As a reminder, the Ki is the dissociation constant of the complex between target and ligand, obtained from inhibition or displacement. A higher Ki goes with weaker binding.
